The source of these data is ChEMBL document CHEMBL5528013 (Eur J Med Chem, 2024).

What is called IC50 is the concentration that inhibits the measured activity by half. By inhibition is commonly meant how much of the control response was suppressed.

One data set deals with MDA-MB-231. Briefly: Antiproliferative activity against human MDA-MB-231 cells lacking FLT3 activating mutations assessed as inhibition of cell growth incubated for 72 hrs by resazurin dye based assay. The conditions noted are these: MDA-MB-231, 72 h. The data set is classed as functional. In short, it runs like this: (§1)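 Logarithmic-phase cells were seeded at 5000 per well and treated 24 h later, in triplicate, with various concentrations for 72 h. MOLM14 lines were grown in RPMI with 10 % FBS, and other lines per provider instructions, all at 37 °C and 5 % CO2. Resazurin was then added for 4–6 h and fluorescence read. GI50 was taken from percent growth versus DMSO control, fitted with a variable-slope normalized-response model; at least three runs.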

Data set [1] can be described thus: Cytotoxicity against HEK293 cells lacking FLT3 activating mutations assessed as inhibition of cell growth incubated for 72 hrs by resazurin dye based assay. The data set is classed as toxicity. To be noted: human. In short, it runs like this:
as §1

In another data set the test system is K562. Nature of the data set: Antiproliferative activity against human K562 cells assessed as inhibition of cell growth incubated for 72 hrs by resazurin dye based assay. The data set is classed as functional. To be noted: K562, 72 h. The method, boiled down: as §1
In data set [2] the test system is MOLM-14. Nature of the data set: Antiproliferative activity against human MOLM-14 cells harboring FLT3-D835Y mutant assessed as inhibition of cell growth incubated for 72 hrs by resazurin dye based assay. The data set is classed as functional. The conditions noted are these: MOLM-14, 72 h. In short, it runs like this:
as §1
Background: The colour change of resazurin is a common sign of viable cells or microbes.

Data set [3] has as its system MOLM-14. The data set is classed as functional, cell-based. The conditions noted are these: Homo sapiens, MOLM-14, 72 h.
Data set [4] concerns MOLM-14. Nature of the data set: Antiproliferative activity against human MOLM-14 cells assessed as inhibition of cell growth incubated for 72 hrs by resazurin dye based assay. The data set is classed as functional. To be noted: MOLM-14, 72 h. In short, it runs like this:
as §1

The target of data set [5] is T1, Receptor-type tyrosine-protein kinase FLT3 (Homo sapiens, UniProt P36888).
T1 sequence (P36888 whole entry): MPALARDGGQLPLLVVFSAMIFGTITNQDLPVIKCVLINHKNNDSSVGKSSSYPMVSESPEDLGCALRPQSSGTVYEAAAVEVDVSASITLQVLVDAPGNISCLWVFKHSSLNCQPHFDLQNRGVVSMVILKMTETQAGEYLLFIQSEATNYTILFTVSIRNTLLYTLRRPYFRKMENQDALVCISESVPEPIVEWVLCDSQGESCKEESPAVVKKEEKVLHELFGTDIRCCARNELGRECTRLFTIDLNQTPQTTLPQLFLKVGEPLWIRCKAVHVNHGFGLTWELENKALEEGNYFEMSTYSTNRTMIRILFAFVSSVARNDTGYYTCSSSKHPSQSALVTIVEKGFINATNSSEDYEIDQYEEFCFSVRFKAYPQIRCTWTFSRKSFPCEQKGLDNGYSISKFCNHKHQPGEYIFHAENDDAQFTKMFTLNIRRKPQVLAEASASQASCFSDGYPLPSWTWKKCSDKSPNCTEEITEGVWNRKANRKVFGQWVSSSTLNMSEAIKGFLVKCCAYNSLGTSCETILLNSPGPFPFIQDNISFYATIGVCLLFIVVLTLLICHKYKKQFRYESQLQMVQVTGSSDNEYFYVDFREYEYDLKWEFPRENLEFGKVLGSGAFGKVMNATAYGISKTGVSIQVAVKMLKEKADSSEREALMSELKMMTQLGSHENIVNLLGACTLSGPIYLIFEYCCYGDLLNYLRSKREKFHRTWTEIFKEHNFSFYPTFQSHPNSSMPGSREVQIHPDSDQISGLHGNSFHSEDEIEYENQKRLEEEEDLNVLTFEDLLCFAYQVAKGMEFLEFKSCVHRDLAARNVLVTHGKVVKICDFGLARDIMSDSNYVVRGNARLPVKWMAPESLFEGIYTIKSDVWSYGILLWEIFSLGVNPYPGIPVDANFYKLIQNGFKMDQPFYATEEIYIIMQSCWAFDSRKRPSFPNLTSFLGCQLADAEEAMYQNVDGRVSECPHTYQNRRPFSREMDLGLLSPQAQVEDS
Nature of the data set: Inhibition of FLT3 (unknown origin) by bioluminescent ADP-Glo assay.

In data set [6] the test system is MOLM-14. Nature of the data set: Inhibition of ERK phosphorylation in human MOLM-14 cells harboring FLT3 D835Y mutant at 10 times IC50 incubated for 2 hrs by Western blot analysis relative to control. The data set is classed as cell-based. (In general: In western blotting, separated proteins are transferred to a membrane and probed.)
The subject of data set [7] is MOLM-14. Briefly: Inhibition of ERK phosphorylation in human MOLM-14 cells at 10 times IC50 incubated for 2 hrs by Western blot analysis relative to control. The data set is classed as cell-based.
The subject of data set [8] is MOLM-14. Nature of the data set: Inhibition of ERK phosphorylation in human MOLM-14 cells harboring FLT3 D835Y mutant at 1 times IC50 incubated for 2 hrs by Western blot analysis. The data set is classed as cell-based.
For data set [9], the target named is Receptor-type tyrosine-protein kinase FLT3 (Homo sapiens) (UniProt P36888). The conditions noted are these: dose 4.5 nM, time 1.0 hrs.
The test system of data set [10] is MOLM-14. Briefly: Inhibition of ERK phosphorylation in human MOLM-14 cells at 1 times IC50 incubated for 2 hrs by Western blot analysis. The data set is classed as cell-based.
Data set [11] deals with Mast/stem cell growth factor receptor Kit (Homo sapiens, UniProt P10721). Nature of the data set: Binding affinity to KIT (unknown origin) at 4.5 nM incubated for 1 hr by KINOMEscan analysis. To be noted: 0.0045 µM. The method, boiled down: (§2)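 Competition binding panel: DNA-tagged kinases combined with beads carrying immobilized biotinylated ligand and test compound in binding buffer (20 % SeaBlock, 0.17x PBS, 0.05 % Tween 20, 6 mM DTT). Compound diluted from 100x DMSO stocks. Incubated 1 h at room temperature with shaking, then washed. Bound kinase eluted with non-biotinylated ligand for 30 min. Kinase in eluate quantified by qPCR.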
Sequence of Mast/stem cell growth factor receptor Kit (P10721 whole entry): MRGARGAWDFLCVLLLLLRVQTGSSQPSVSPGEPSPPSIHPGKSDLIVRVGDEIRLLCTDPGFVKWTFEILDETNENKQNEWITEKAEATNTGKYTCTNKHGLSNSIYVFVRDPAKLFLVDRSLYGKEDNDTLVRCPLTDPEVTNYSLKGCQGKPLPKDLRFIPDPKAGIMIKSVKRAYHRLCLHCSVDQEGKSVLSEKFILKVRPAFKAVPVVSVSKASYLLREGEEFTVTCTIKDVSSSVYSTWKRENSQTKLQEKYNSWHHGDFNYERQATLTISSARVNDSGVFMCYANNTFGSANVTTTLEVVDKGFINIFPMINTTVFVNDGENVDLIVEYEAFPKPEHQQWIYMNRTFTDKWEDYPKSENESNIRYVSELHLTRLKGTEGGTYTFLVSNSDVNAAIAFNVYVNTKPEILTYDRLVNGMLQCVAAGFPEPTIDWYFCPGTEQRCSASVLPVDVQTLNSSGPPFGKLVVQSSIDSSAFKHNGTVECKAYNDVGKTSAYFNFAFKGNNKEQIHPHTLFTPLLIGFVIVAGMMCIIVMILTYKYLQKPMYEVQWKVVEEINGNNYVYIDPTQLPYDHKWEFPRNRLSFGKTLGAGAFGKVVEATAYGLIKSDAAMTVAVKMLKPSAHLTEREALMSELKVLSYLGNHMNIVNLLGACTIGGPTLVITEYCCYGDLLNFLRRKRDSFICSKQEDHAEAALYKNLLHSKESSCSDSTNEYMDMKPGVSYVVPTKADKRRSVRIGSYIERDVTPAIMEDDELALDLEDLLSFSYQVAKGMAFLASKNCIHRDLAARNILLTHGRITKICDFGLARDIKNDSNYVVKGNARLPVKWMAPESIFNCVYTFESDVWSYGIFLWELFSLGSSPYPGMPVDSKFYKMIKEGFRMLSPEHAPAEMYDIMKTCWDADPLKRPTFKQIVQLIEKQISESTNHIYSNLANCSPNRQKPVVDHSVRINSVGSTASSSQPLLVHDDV

Data set [12] has as its system MOLM-14. The data set is classed as cell-based. The conditions noted are these: Homo sapiens, time 2.0 hrs.
Data set [13] addresses High affinity nerve growth factor receptor (Homo sapiens) (UniProt P04629). Nature of the data set: Inhibition of TRKA (unknown origin) at 4.5 nM incubated for 1 hr by KINOMEscan analysis relative to control. The method, boiled down: as §2

Active and inactive are the calls of the source. The calls are words filed in the database; no cut-off is given here.

Sequence of High affinity nerve growth factor receptor (Homo sapiens) (P04629 33-796 limits assumed): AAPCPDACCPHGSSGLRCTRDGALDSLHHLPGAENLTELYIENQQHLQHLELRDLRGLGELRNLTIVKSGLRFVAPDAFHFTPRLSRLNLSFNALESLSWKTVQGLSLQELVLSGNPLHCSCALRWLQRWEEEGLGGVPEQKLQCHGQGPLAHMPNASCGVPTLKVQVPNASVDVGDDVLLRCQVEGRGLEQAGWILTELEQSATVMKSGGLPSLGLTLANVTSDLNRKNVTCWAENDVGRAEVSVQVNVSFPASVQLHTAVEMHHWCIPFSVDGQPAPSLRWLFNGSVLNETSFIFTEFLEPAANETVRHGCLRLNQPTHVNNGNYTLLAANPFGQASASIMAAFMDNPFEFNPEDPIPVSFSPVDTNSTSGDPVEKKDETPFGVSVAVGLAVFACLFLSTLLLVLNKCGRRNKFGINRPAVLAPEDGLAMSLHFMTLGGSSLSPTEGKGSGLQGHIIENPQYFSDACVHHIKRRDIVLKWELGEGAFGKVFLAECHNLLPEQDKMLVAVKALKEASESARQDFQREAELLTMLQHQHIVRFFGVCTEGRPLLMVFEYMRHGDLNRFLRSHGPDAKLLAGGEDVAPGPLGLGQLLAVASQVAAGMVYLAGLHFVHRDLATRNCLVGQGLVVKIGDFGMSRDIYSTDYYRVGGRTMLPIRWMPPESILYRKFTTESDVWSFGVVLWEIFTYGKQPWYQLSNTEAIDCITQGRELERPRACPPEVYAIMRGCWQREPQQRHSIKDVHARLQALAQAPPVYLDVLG

Take `Cn1cc(-c2ccn3c(-c4cccc(Nc5cccc(C(C)(C)C)c5)n4)cnc3c2)cn1`: the half-maximal inhibitory concentration (IC50) with MDA-MB-231 was over 1 µM; with K562, over 1 µM; in the data set with MOLM-14 [2], 0.265 µM; in the data set with MOLM-14 [3], 0.412 µM; in the data set with MOLM-14 [4] it was 0.154 µM; in data set [5] it was 0.288 µM. Further, the 50% inhibitory concentration (IC50) at 72 h in data set [1] was determined as 0.993 µM.

Turning to `Cn1cc(-c2ccn3c(-c4cccc(Nc5ccc(S(C)(=O)=O)cc5)n4)cnc3c2)cn1`, the inhibition in the data set with MOLM-14 [6] is 100%; in the data set with MOLM-14 [7], 100%; in data set [9] it was over 65%; in [13], over 65%. For the same compound, the half-inhibitory concentration (IC50) is over 1 µM in the data set with MDA-MB-231; over 1 µM with K562; 0.00316 µM in the data set with MOLM-14 [2]; 0.00834 µM in the data set on MOLM-14 [3]; 0.00455 µM in the data set with MOLM-14 [4]; 0.00794 µM in [5]. For the same compound, the inhibition entry with MOLM-14 [8], in the data set with MOLM-14 [10] and in the data set with MOLM-14 [12] was “Active” in each case. Further, in data set [1], the 50% inhibitory concentration (IC50) at 72 h was over 1 µM. Moreover, in data set [11], the “inhibition (INH)” value is given as “Not Active”.

Turning to `COc1ccc(Nc2cccc(-c3cnc4cc(-c5cnn(C)c5)ccn34)n2)cc1OC`, the 50% inhibitory concentration (IC50) in the data set on MDA-MB-231 is over 1 µM; in the data set on K562, 0.969 µM; in the data set on MOLM-14 [2], 0.00464 µM; in the data set on MOLM-14 [3] it was 0.014 µM; in the data set on MOLM-14 [4] it was 0.00249 µM; in [5], 0.00663 µM. The half-maximal inhibitory concentration (IC50) at 72 h in data set [1] is over 1 µM.

Consider `COc1cc(Nc2cccc(-c3cnc4cc(-c5ccc(S(C)(=O)=O)cc5)ccn34)n2)cc(OC)c1OC`, for which the IC50 was over 1 µM in the data set with MDA-MB-231; over 1 µM with K562; 0.0439 µM with MOLM-14 [2]; 0.13 µM in the data set on MOLM-14 [3]; 0.0946 µM in data set [5]. For the same compound, the concentration for half-maximal inhibition (IC50) at 72 h in data set [1] is over 1 µM.
